Measurements taken from article PMC6528680 (Journal of natural products, 2019).
Like-named read-outs stand apart in the source and are kept apart here. Marks after values point to notes of the source that are not given here. Values belong to the molecule of their own block, whether it stands above or below them.

Tests used:
[1] = type: in vivo, mice (C57BL/6J, C3H/HeJ, mps/mps)
Summary of the method: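 Test compound dosed IP at 100 mg/kg in DMSO to 15-week female BL/6J, female HeJ and male mps/mps mice (n=3–5/group). Blood and marrow were taken under isoflurane at 20 min. Marrow pellets were resuspended in 50 mM sodium acetate pH 5 and held 2 h on ice, then supernatants were kept. Serum was acidified to pH 5, and aglycone and glucuronide were measured by HLB solid-phase extraction and LC/MS. Mean ± SEM.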

[2] = type: in vivo, mice (C57BL/6J, C3H/HeJ)
Summary of the method: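 Oral gavage of 500 mg/kg in DMSO to C57BL/6J and C3H/HeJ mice (n=3–4/group), with sampling at 30 min under isoflurane. Marrow pellets were suspended in 50 mM sodium acetate pH 5 for 2 h on ice and centrifuged. Serum was acidified to pH 5 with HCl before HLB extraction and LC/MS. Marrow concentrations were corrected to pellet volume, assuming density 1.06 g/ml. Mean ± SEM.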

RAW 264.7 cells = assay: RAW 264.7 cell viability; type: cell-based, murine; details: at approximately 3 μM; data not shown
[3] = type: in vivo; details: C57BL/6J mice
recombinant human GUSB = biological target: T1, recombinant human GUSB (Homo sapiens, UniProt P08236); assay: GUSB-specificity of substrate deconjugation; type: biochemical; details: 37°C, 50 mM sodium acetate buffer pH 5
T1 sequence (P08236 23-651): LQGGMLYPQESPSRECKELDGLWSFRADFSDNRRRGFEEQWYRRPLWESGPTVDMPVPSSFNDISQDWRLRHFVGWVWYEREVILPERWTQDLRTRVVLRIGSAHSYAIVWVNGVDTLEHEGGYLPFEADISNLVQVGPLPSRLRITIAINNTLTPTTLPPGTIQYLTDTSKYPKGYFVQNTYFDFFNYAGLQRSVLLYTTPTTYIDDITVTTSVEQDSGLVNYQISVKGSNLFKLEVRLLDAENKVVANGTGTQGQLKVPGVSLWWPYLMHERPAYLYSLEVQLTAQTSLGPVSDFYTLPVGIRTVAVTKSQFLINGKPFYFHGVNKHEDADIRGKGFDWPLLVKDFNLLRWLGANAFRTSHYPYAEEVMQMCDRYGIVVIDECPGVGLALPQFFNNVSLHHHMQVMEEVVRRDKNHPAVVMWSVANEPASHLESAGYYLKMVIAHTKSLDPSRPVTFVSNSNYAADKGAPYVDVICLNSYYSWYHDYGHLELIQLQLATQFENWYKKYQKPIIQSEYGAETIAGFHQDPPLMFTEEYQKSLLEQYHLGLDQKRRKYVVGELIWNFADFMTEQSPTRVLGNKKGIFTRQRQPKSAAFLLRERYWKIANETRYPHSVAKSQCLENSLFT
Summary of the method: (§1)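 Recombinant human GUSB, HPSE or KL, normalized to molarity, was incubated 30–60 min at 37°C in 50 mM sodium acetate pH 5 with 4-methylumbelliferyl-glucuronide or phenolphthalein-glucuronide at above-Km concentrations. Reactions were quenched. Product was quantified against 4-MU or phenolphthalein standard curves by fluorescence (Ex 360/Em 470 nm) or absorbance at 540 nm. Rates are given as nmol product per enzyme amount per min.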

recombinant human HPSE = biological target: T2, recombinant human HPSE (Homo sapiens, UniProt Q9Y251); assay: GUSB-specificity of substrate deconjugation; type: biochemical; details: 37°C, 50 mM sodium acetate buffer pH 5
T2 sequence (Q9Y251 158-543 limits assumed): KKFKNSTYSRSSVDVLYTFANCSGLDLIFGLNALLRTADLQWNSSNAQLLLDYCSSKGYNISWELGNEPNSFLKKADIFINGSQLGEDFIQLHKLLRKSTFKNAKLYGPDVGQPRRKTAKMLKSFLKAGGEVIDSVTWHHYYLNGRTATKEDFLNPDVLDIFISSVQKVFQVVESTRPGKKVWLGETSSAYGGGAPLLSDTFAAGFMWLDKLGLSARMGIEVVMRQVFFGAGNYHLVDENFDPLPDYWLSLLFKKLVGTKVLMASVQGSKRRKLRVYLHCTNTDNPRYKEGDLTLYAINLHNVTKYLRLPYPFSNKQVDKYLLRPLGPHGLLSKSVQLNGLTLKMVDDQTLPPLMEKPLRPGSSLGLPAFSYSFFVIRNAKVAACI
T2 sequence (Q9Y251 36-109 limits assumed): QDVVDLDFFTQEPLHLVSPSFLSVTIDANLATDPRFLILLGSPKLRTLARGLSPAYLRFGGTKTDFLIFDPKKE
Summary of the method: as §1

recombinant human KL = biological target: T3, recombinant human KL (Homo sapiens, UniProt Q9UEF7); assay: GUSB-specificity of substrate deconjugation; type: biochemical; details: 37°C, 50 mM sodium acetate buffer pH 5
T3 sequence (Q9UEF7 34-1012): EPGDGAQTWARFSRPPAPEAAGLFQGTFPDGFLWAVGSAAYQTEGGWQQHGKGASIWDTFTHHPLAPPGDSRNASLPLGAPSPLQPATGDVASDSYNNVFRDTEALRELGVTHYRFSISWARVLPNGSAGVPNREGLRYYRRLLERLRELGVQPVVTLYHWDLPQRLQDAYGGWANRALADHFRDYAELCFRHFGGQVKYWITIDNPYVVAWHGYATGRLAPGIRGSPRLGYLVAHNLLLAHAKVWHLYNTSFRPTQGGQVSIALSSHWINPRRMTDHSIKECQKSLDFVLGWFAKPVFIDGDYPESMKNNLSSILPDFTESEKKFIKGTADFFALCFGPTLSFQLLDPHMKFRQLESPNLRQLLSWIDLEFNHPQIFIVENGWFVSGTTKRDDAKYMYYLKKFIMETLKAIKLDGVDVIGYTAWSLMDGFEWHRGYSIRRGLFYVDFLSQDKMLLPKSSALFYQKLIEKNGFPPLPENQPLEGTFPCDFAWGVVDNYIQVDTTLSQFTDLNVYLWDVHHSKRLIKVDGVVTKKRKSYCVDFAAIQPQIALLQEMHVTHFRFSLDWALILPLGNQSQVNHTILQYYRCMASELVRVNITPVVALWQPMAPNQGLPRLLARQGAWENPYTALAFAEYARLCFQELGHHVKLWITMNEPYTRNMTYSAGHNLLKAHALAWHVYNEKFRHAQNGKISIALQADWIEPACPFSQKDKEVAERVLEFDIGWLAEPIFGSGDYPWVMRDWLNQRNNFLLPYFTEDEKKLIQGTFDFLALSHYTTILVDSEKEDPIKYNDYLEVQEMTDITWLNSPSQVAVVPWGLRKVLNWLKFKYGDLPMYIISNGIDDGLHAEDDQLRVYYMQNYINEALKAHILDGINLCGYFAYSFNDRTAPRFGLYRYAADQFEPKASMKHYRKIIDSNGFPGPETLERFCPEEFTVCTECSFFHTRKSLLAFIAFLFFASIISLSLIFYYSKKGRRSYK
Summary of the method: as §1

GUSB [4] = biological target: T4, GUSB (Mus musculus, UniProt P12265); type: biochemical, C57BL/6NJ mice; details: SL 10 mM, 10 μM curcumin-glucuronide, 2 h, 37°C
T4 sequence (P12265 23-648): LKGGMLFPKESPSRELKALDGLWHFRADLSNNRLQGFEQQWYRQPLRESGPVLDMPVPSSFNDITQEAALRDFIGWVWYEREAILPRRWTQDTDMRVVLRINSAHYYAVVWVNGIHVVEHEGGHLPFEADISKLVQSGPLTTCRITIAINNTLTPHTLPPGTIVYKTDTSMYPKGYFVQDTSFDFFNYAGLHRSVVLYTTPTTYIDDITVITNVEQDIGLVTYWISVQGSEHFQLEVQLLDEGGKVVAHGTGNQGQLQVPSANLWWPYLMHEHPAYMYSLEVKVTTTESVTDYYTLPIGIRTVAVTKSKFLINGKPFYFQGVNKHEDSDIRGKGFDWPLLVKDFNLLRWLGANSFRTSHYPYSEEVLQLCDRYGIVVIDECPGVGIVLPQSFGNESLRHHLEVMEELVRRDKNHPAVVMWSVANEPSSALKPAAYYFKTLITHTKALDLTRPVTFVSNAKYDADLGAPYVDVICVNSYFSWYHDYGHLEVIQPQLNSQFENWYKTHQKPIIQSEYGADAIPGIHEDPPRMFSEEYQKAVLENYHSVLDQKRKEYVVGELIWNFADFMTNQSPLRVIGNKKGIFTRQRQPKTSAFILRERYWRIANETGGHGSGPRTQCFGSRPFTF

GUSB [5] = biological target: T4, GUSB; type: in vivo, C57BL/6J mice; details: SL 1 g/kg IP 1 h before oral curcumin 500 mg/kg
Summary of the method: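 Mice were pretreated with saccharolactone (1 g/kg in saline, IP) 1 h before oral gavage of 500 mg/kg curcumin in DMSO. Serum (clotted 10 min RT, 8,000 g 10 min) and marrow were taken at 30 min. Marrow was resuspended in 50 mM sodium acetate pH 5 and held 2 h on ice. Aglycone curcumin and curcumin-glucuronide were measured by LC/MS after HLB extraction.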

GUSB [6] = biological target: T4, GUSB; assay: Ex vivo saccharolactone added to marrow suspensions from curcumin-treated mice; type: biochemical, C57BL/6J mice; details: 10 mM SL in sodium acetate buffer
Summary of the method: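 Female 4-week C57BL/6J mice were gavaged with 500 mg/kg oral curcumin in DMSO. Leg marrow was spun out (10,000 g, 15 s) at 30 min and resuspended in 50 mM sodium acetate pH 5 with or without 10 mM saccharolactone. It was held 2 h on ice, then supernatants were taken. Aglycone and glucuronide were quantified by LC/MS (HLB extraction, C18, SRM) as % of total curcumin. n=3–4/group.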

Aglycone curcumin as share of circulating total curcumin ([1]; BL/6J serum, IP curcumin): < 4%
Aglycone curcumin as share of total in ex vivo bone marrow suspensions ([1]; BL/6J, IP curcumin): 51 % of total
Bone marrow aglycone curcumin (% of total curcumin) lower vs BL/6J ([1]; HeJ mice, IP curcumin): 73%
Bone marrow aglycone curcumin (% of total curcumin) decrease vs BL/6J ([1]; mps/mps mice, IP curcumin): 88%
Increase of circulating curcumin concentrations vs BL/6J ([1]; mps/mps mice, IP curcumin): 3.2 fold
Concentration in serum ([1]; mps/mps, 20 min after IP 100 mg/kg curcumin, mean (SEM)): 22.8 (6.9)^a,b μM
Aglycone curcumin as share of total curcumin in perfusing serum ([2]; 30 min post oral dose, C57BL/6J): 0.1–0.2 % of total curcumin
Concentration in serum ([2]; C3H/HeJ, 30 min after oral 500 mg/kg curcumin, mean (SEM)): nd (≤0.01) μM
Absolute and relative amounts of marrow aglycone curcumin lower in HeJ vs BL/6J ([2]; oral 500 mg/kg curcumin, 30 min): 59–65%
Aglycone curcumin as share of total curcumin in serum ([3]; 30 min post oral dose, n=11): 0.24% ± 0.07%
Aglycone curcumin as share of total curcumin in lyophilized whole bone marrow ([3]; post oral dose, n=8): 0.77% ± 0.21%
SMILES: COc1cc(/C=C/C(=O)CC(=O)/C=C/c2ccc(O)c(OC)c2)ccc1O [aglycone curcumin, curcumin]
Effect on RAW 264.7 cell viability (RAW 264.7 cells): did not alter

Rate of cleavage by GUSB (recombinant human GUSB): 2.64 nmol 4-MU/pmol enzyme/min
Rate of cleavage by HPSE (recombinant human HPSE; without effect): < 0.007 nmol 4-MU/nmol enzyme/min
Rate of cleavage by KL (recombinant human KL; without effect): < 0.007 nmol 4-MU/nmol enzyme/min
SMILES: Cc1cc(=O)oc2cc(O[C@@H]3O[C@H](C(=O)O)[C@@H](O)[C@H](O)[C@H]3O)ccc12 [glucuronidated 4-MU, 4-methylumbelliferyl-glucuronide]

Rate of cleavage by GUSB (recombinant human GUSB): 23.5 nmol PheP/nmol enzyme/min
Rate of cleavage by HPSE (recombinant human HPSE): 0.14 nmol PheP/nmol enzyme/min
Rate of cleavage by KL (recombinant human KL): 1.0 nmol PheP/nmol enzyme/min
SMILES: O=C1OC(c2ccc(O)cc2)(c2ccc(O[C@@H]3O[C@H](C(=O)O)[C@@H](O)[C@H](O)[C@H]3O)cc2)c2ccccc21 (stereo partly shown) [glucuronidated PheP, Phenolphthalein-glucuronide]

SMILES: O.O=C(O)[C@@H](O)[C@H]1OC(=O)[C@H](O)[C@H]1O [saccharolactone, D-Saccharic acid 1,4-lactone monohydrate]
Effect on deconjugation of GC in marrow-conditioned media (GUSB [4]): inhibitable
Aglycone curcumin levels in marrow suspensions after in vivo inhibitor treatment (GUSB [5]): no longer detectable
Effect on serum levels of aglycone curcumin (GUSB [5]; data not shown): unchanged
Aglycone curcumin in marrow suspensions with inhibitor added ex vivo (GUSB [6]): not detected
